Laboratory results from PMC5414581 (Neuropharmacology, 2017).
Positions count from the first letter of the chain named. “Also recorded” adds a separate entry of the source. Where a SMILES comes first, the peptide text is derived from it. Where no end group is shown, it is not given here. Me2 = N,N-dimethyl-lysine

How the values were obtained:
[1] = target: T1, human NPS receptor, 107I variant (human) (UniProt Q6W5P4)
T1 sequence: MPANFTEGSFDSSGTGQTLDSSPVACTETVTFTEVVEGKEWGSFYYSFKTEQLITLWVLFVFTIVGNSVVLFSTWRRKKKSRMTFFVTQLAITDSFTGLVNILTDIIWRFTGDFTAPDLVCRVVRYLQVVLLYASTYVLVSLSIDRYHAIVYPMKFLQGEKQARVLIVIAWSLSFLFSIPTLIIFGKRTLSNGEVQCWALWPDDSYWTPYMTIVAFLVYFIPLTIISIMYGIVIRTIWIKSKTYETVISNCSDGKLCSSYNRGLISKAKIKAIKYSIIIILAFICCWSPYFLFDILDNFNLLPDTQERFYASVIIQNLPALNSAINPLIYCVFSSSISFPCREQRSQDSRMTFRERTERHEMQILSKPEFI

mice [2] = assay: Locomotor stimulation; type: in vivo, mouse; conditions: RTI-118 50 mg/kg i.p.; compound 4 10 nmole ICV
In short: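 Mice were habituated 1 h in a 40 × 40 cm infrared-beam open field in a novel room, during the light phase. Test compound in aCSF/0.1% BSA was given ICV into the lateral ventricle under brief isoflurane. Recording began after ≥5 min recovery. The antagonist was given 50 mg/kg i.p. in saline as pretreatment. Misplaced injections were excluded post-mortem. n = 7–11 per group; one-way ANOVA with Dunnett's test.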

mice [3] = assay: Marble Burying; type: in vivo, mouse
mNPSR [4] = target: T2, mNPSR (Mus musculus, UniProt Q8BZP8); assay: cAMP accumulation assay; type: cell-based
T2 sequence (Q8BZP8 1-371): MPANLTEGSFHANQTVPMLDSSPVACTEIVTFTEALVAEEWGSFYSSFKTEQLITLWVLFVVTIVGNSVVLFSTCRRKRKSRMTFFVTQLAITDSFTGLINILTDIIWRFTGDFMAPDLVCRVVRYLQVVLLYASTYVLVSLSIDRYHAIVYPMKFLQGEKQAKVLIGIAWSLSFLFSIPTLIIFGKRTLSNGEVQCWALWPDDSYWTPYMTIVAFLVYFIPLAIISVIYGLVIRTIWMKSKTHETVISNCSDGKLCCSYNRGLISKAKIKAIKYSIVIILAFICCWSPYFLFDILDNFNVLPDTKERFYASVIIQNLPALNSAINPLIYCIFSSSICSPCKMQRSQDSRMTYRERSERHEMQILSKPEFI
In short: (§1)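 Cells were harvested with versene and suspended in HBSS, 5 mM HEPES, 0.5 mM IBMX, 0.1% BSA, pH 7.4: hNPSR-107N at 8,000/well, hNPSR-107I at 4,000/well, mNPSR at 20,000/well. Agonist was incubated at room temperature for 30 min (human lines) or 1 h (mNPSR). LANCE Ultra TR-FRET detection ran 1 h in the dark. RFU was interpolated to fmol cAMP from a standard curve, and a three-parameter fit gave EC50.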

hNPSR-107I [5] = target: T3, hNPSR-107I (Homo sapiens, UniProt Q6W5P4, N107I); assay: cAMP accumulation assay; type: cell-based
T3 sequence (Q6W5P4 1-371 N107I): T1 sequence
In short: as §1

mNPSR [6] = target: T2, mNPSR; assay: Ca+2 mobilization assay, HEK 293T mNPSR cells; type: cell-based
In short: (§2)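 FLIPR Calcium 5 dye diluted 1:40 in HBSS, 20 mM HEPES, 2.5 mM probenecid, pH 7.4, loaded 45 min at 37 °C. Cells were plated overnight without selection antibiotics: CHO-Gα16 hNPSR-107I/N at 25,000/well and HEK 293T mNPSR at 35,000/well. Cells were pretreated 15 min at 1% DMSO. Test compound or NPS was added during a 60 s read (ex 485/em 525). Peak RFU was fit to a three-parameter logistic curve to give EC50. Bias was taken as Log(max/EC50), calcium versus cAMP, relative to NPS.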

hNPSR-107I [7] = target: T3, hNPSR-107I; assay: Ca+2 mobilization assay, CHO-Gα16 hNPSR-107I cells; type: cell-based
In short: as §2

hNPSR-107N [8] = target: T4, hNPSR-107N (Homo sapiens, UniProt Q6W5P4); assay: cAMP accumulation assay; type: cell-based
T4 sequence (Q6W5P4 1-371): T1 sequence with I107N
In short: as §1

mice [9] = assay: Light-Dark Box; type: in vivo, mouse; conditions: 1 nmole ICV, 5–10 minutes before test
hNPSR-107N [10] = target: T4, hNPSR-107N; assay: Ca+2 mobilization assay, CHO-Gα16 hNPSR-107N cells; type: cell-based; conditions: hNPSR 107N cell line
In short: as §2

hNPSR-107I [11] = target: T3, hNPSR-107I; conditions: ref Bernier et al., 2006; cited from earlier work
mice [12] = assay: Passive Avoidance; type: in vivo, mouse; conditions: ICV 20 minutes after training, tested 48 hours after training; compound 4 0.01-10 nmole, NPS 1 nmole; vs aCSF
[13] = target: T5, human NPS receptor, 107N variant (human) (UniProt Q6W5P4)
T5 sequence: T1 sequence with I107N

[14] = target: T6, mouse NPS receptor (mouse) (UniProt Q8BZP8)
T6 sequence: T2 sequence (Q8BZP8 1-371)

[15] = mNPSR cell line, fraction of maximal window for response
[16] = hNPSR 107I cell line, fraction of maximal window for response

Molecule: 7. SerPheAOCAsn-NH2 (peptide)
- EC50 of calcium mobilization, CHO-Gα16 hNPSR-107I cells [1]: 436 nM

Molecule: O=C(NCCN1CCCCC1)N1CCN2C(=O)OC(c3ccccc3)(c3ccccc3)C2C1 (stereo not shown) [RTI-118]
- block of compound 4 induced locomotor effects by pretreatment (mice [2]): induced locomotor effects can be blocked; also recorded: this effect is blocked by pretreatment
- block of compound 4 effect on marble burying by pretreatment (mice [3]; RTI-118 20 mg/kg fifteen minutes before compound 4 0.5 nmole): effects of 4 can be blocked; also recorded: blocked by the pretreatment with RTI-118

Molecule: NCCCC[C@H](NC(=O)[C@H](Cc1ccccc1)NC(=O)[C@@H](N)CO)C(=O)N[C@@H](CC(N)=O)C(N)=O [compound 4, SerPheLysAsn-NH2] (H-SFKN-NH2)
- EC50 (mNPSR [4]): 911 ± 86 nM
- EC50 (hNPSR-107I [5]): 117 ± 22 nM
- EC50 (mNPSR [6]): 100 ± 5.3 nM
- EC50 (hNPSR-107I [7]): 3.02 ± 0.74 nM

Molecule: SFRNGV-NH2 [compound 1, SerPheArgAsnGlyVal-NH2]
- EC50 (mNPSR [4]): 13.4 ± 4.8 nM
- EC50 (hNPSR-107I [5]): 1.95 ± 0.28 nM
- cAMP Accumulation EC50 (hNPSR-107I [5]; hNPSR 107I cell line): comparable potency to NPS
- EC50 (mNPSR [6]): 2.03 ± 0.3 nM
- EC50 (hNPSR-107N [8]): 427 nM

Molecule: SFRNGVGTGMKKTSFQRAKS [NPS, Neuropeptide S]
- number of entries into the light-side (mice [9]): Neither NPS nor 4 significantly increased the number of entries into the light-side; also recorded: significantly more entries than compound 4 treated animals
- time spent on the light side (mice [9]; vs aCSF): significantly increased the time spent on the light-side; also recorded: spent significantly more time on the light-side than the compound 4 treated animals
- BIAS (Bias Toward Calcium) (hNPSR-107N [10]; calcium versus cAMP pathway): 1.00
- Calcium Mobilization Max (hNPSR-107N [10]; fraction of maximal window for response): 0.97
- cAMP Accumulation Max (mNPSR [4]; [15]): 0.82
- selectivity for the hNPSR-107I over the hNPSR-107N (calcium mobilization EC50) (hNPSR-107I [11]): 5 fold
- cAMP Accumulation Max (hNPSR-107I [5]; [16]): 1
- BIAS (Bias Toward Calcium) (mNPSR [6]; mNPSR cell line, calcium versus cAMP pathway): 1.00
- Calcium Mobilization Max (mNPSR [6]; [15]): 1
- cAMP Accumulation Max (hNPSR-107N [8]; hNPSR 107N cell line, fraction of maximal window for response): 0.97
- BIAS (Bias Toward Calcium) (hNPSR-107I [7]; hNPSR 107I cell line, calcium versus cAMP pathway): 1.00
- Calcium Mobilization Max (hNPSR-107I [7]; [16]): 0.96
- number of marbles buried (mice [3]; 1 nmole ICV, twenty minutes before test, vs aCSF (Figure 5A)): NPS and 4 produce similar effects; also recorded: significantly decreased the number of marbles buried
- latency to enter the dark compartment (mice [12]): appear to have the same maximal effects; also recorded: significantly increased the latency time

B1: Neuropeptide S (peptide)
peptide: SFRNGVGTGMKKTSFQRAKS
- EC50 of cAMP accumulation, HEK 293T hNPSR-107N cells [13]: 48.9 nM
- EC50 of calcium mobilization, CHO-Gα16 hNPSR-107N cells [13]: 2 nM
- EC50 of cAMP accumulation, HEK 293T hNPSR-107I cells [1]: 4.19 nM
- EC50 of calcium mobilization, CHO-Gα16 hNPSR-107I cells [1]: 0.59 nM
- EC50 of cAMP accumulation, HEK 293T mNPSR cells [14]: 3.67 nM
- EC50 of calcium mobilization, HEK 293T mNPSR cells [14]: 5.55 nM

B2: 6. SerPheLysCOCF3Asn-NH2 (peptide)
peptide: SFK(trifluoroacetyl)N-NH2
- EC50 of calcium mobilization, CHO-Gα16 hNPSR-107I cells [1]: 563 nM

B3: 1. SerPheArgAsnGlyVal-NH2 (peptide)
peptide: SFRNGV-NH2
- EC50 of cAMP accumulation, HEK 293T hNPSR-107N cells [13]: 427 nM
- EC50 of cAMP accumulation, HEK 293T hNPSR-107I cells [1]: 1.95 nM
- EC50 of cAMP accumulation, HEK 293T mNPSR cells [14]: 13.4 nM
- EC50 of calcium mobilization, HEK 293T mNPSR cells [14]: 2.03 nM

B4: 2. SerPheArgAsnGly-NH2 (peptide)
peptide: SFRNG-NH2
- EC50 of cAMP accumulation, HEK 293T hNPSR-107N cells [13]: > 10000 nM
- EC50 of cAMP accumulation, HEK 293T hNPSR-107I cells [1]: 3060 nM
- EC50 of cAMP accumulation, HEK 293T mNPSR cells [14]: > 10000 nM
- EC50 of calcium mobilization, HEK 293T mNPSR cells [14]: 1010 nM

B5: 3. SerPheArgAsn-NH2 (peptide)
peptide: SFRN-NH2
- EC50 of cAMP accumulation, HEK 293T hNPSR-107N cells [13]: > 10000 nM
- EC50 of calcium mobilization, CHO-Gα16 hNPSR-107N cells [13]: 998 nM
- EC50 of cAMP accumulation, HEK 293T hNPSR-107I cells [1]: 129 nM
- EC50 of calcium mobilization, CHO-Gα16 hNPSR-107I cells [1]: 2.43 nM
- EC50 of cAMP accumulation, HEK 293T mNPSR cells [14]: 800 nM
- EC50 of calcium mobilization, HEK 293T mNPSR cells [14]: 66.6 nM

B6: 4. SerPheLysAsn-NH2 (peptide)
peptide: SFKN-NH2
- EC50 of cAMP accumulation, HEK 293T hNPSR-107I cells [1]: 117 nM
- EC50 of calcium mobilization, CHO-Gα16 hNPSR-107I cells [1]: 3.02 nM
- EC50 of cAMP accumulation, HEK 293T mNPSR cells [14]: 911 nM
- EC50 of calcium mobilization, HEK 293T mNPSR cells [14]: 100 nM

B7: 5. SerPheDimethylLysAsn-NH2 (peptide)
peptide: SFK(Me2)N-NH2
- EC50 of calcium mobilization, CHO-Gα16 hNPSR-107I cells [1]: 43.5 nM
